Results from different studies.
Each line is one published result; the experiments were not run side by side.
Target: Cyclin-dependent kinase 7 (CDK7, Homo sapiens, UniProt P50613)

CN(C)c1ncnc(-c2ccc3nc(Nc4cc(CN5CCN(C(=O)CC(F)(F)F)CC5)ccn4)[nH]c3c2)c1Cl
remaining binding (cell-free assay, competition with immobilised ligand; 1 µM): 80%

Cc1cnc(Nc2ccc(C(=O)N3CCC(N4CCCC4)CC3)cc2)nc1-c1cc2ccccc2s1
remaining binding (binding, competition with immobilised ligand; 1 µM): 2.4%

Cc1c(C(=O)O)cc(-c2ccc(C3CCNCC3)cc2)c2ccc(-c3ccc(C(F)(F)F)cc3)cc12
remaining binding (binding, competition with immobilised ligand; 1 µM): 97%

CN(CCCC(F)(F)F)c1nccc(-c2cnn3ncccc23)n1
remaining binding (binding; 1 µM): 87%

O=C(c1ccc(Nc2nccc(-c3cc4ccccc4s3)n2)cc1)N1CCC(N2CCCC2)CC1
remaining binding (binding, competition with immobilised ligand; 1 µM): 12%

C[C@H]1CCN(c2nccc(-c3cnn4ncccc34)n2)C1
remaining binding (binding; 1 µM): 27%

COc1cnc(Nc2cccc(S(N)(=O)=O)c2)nc1N1CCN(c2ccccc2)C(=O)C1
remaining binding (binding, competition with immobilised ligand; 1 µM): 73%

Nc1ncc2c(n1)-c1c([nH]c3ccc(C#CC4CC4)cc13)CCCC2
remaining binding (binding, competition with immobilised ligand; 1 µM): 92%

O=C(c1ccc(Nc2ncc(Cl)c(-c3cc4ccccc4s3)n2)cc1)N1CCC(N2CCCC2)CC1
remaining binding (binding, competition with immobilised ligand; 1 µM): 1.5%

CNC(=O)[C@@H]1CC[C@@H](n2c(-c3ccc4cnccc4c3)nc3ccc(C(=O)NCc4cccc(C(N)=O)c4)cc32)C1
remaining binding (binding, competition with immobilised ligand; 1 µM): 100%

CN(C)c1nccc(-c2cnn3ncccc23)n1
remaining binding (binding; 1 µM): 82%

O=C(Nc1c[nH]nc1C(=O)NC1CCNCC1)c1cc(F)cc(F)c1
remaining binding (binding, competition with immobilised ligand; 1 µM): 5.6%

O=S(=O)(NC1CCC(c2cc(F)ccc2F)(S(=O)(=O)c2ccc(Cl)cc2)CC1)C(F)(F)F (stereo not drawn)
remaining binding (cell-free assay, competition with immobilised ligand; 1 µM): 100%

C[C@@H](c1ccc(-n2cnc3c(N)ncnc32)cc1)N1CCc2nn(C)c(Cc3ccccc3)c2C1=O
remaining binding (binding, competition with immobilised ligand; 0.1 µM): 45%

COC(=O)Nc1nc2ccc(C(=O)c3ccccc3)cc2[nH]1
remaining binding (cell-free assay, competition with immobilised ligand; 10 µM): 11%

CS(=O)(=O)NCC[C@H](NC(=O)c1cncc2c1cnn2-c1ccc(F)cc1)c1ccnc(S(C)(=O)=O)c1
remaining binding (cell-free assay, competition with immobilised ligand; 1 µM): 100%

N[C@@H]1CCN(c2nccc(-c3cnn4ncccc34)n2)C1
remaining binding (binding; 1 µM): 21%

C=CC(=O)N1CCC(C(=O)NCC(=O)N2CCN(c3nc(-c4cnc(N)nc4C(F)F)nc(N4CCOCC4)n3)CC2)CC1
remaining binding (binding, competition with immobilised ligand; 1 µM): 94%

O=C(NS(=O)(=O)c1ccc(NCC2CCOCC2)c([N+](=O)[O-])c1)c1ccc(N2CCN(Cc3ccc(C(F)(F)F)cc3-c3ccc(Cl)cc3)CC2)cc1Oc1cnc2[nH]ccc2c1
remaining binding (cell-free assay, competition with immobilised ligand; 1 µM): 96%

c1cncc(-c2cccc(Nc3nccc(NC4CCCCC4)n3)c2)c1
remaining binding (binding, competition with immobilised ligand; 10 µM): 46%

COc1cccc(CNC(=O)c2nc3scc(COCc4ccc(C(=O)O)cc4)c3c(=O)[nH]2)c1
remaining binding (cell-free assay, competition with immobilised ligand; 1 µM): 80.5%

C[C@@H]1CN(c2ccc3ncc(-c4ccc5[nH]nc(C6CC6)c5c4)n3n2)C[C@H](C)O1
remaining binding (binding, competition with immobilised ligand; 50 nM): 88%

O=C(NCCCC1CCCCC1)c1ccc(CNC(=O)c2cnn(-c3ccccc3)c2C(F)(F)F)cc1
remaining binding (cell-free assay, competition with immobilised ligand; 0.1 µM): 100%

CC1CCCN1c1nccc(-c2cnn3ncccc23)n1 (stereo not drawn)
remaining binding (binding; 1 µM): 100%
